Published values gathered from unrelated publications.
Each line is one published result; the experiments were not run side by side.

CNCC[C@H](Oc1cccc2ccccc12)c1cccs1  Tmax (female human; plasma; oral; 30 mg; multiple doses, once daily): 4.7 h
c1cnc2ccc(Nc3nc(NC4CC4)c4nc[nH]c4n3)cc2c1  Tmax (human; plasma; oral; 400 mg/m²; patients): 6.5 h
Oc1cc(O)c2c(c1)O[C@@H](c1ccc(O)c(O)c1)[C@@H](O)C2  Tmax (human; plasma; oral; 10 mg; single dose): 1 h
CCc1nc(C(N)=O)c(Nc2ccc(N3CCC(N4CCN(C)CC4)CC3)c(OC)c2)nc1NC1CCOCC1  Tmax (human; plasma; oral; 300 mg; multiple doses, patients): 6.93 h
Nc1cc(C(F)(F)F)c(-c2cc(N3CCOCC3)nc(N3CCOCC3)n2)cn1  Tmax (human; plasma; oral; 50 mg/day; patients): 1.02 h
CC(C)n1cc(C#N)c2cc(-n3cc(C(=O)O)cn3)ccc21  Tmax (human; plasma; oral; 200 mg; single dose, fed, healthy volunteers): 5 h
CCO[C@H]1CCN(Cc2c(OC)cc(C)c3[nH]ccc23)[C@H](c2ccc(C(=O)O)cc2)C1  Tmax (human; plasma; oral; 200 mg; multiple doses, twice daily, patients): 2 h
C#C[C@]1(COP(=O)(O)OP(=O)(O)OP(=O)(O)O)O[C@@H](n2cnc3c(N)nc(F)nc32)C[C@@H]1O  Tmax (human; plasma; oral; 100 mg; single dose): 24 h
COc1ccc(Oc2cc(N(C)CCOc3ccc(CC4SC(=O)NC4=O)cc3)ncn2)cc1 (centres unmarked)  Tmax (male human; plasma; oral; 0.5 mg; multiple doses, once daily, steady state): 0.67 h
NS(=O)(=O)NCCNc1nonc1C(=NO)Nc1ccc(F)c(Br)c1  Tmax (human; plasma; oral; 400 mg; multiple doses, twice daily, steady state, patients): 2 h
CC(C)[C@H](N)C(=O)NCCCS(=O)(=O)O  Tmax (human; plasma; oral; 256.5 mg; multiple doses, twice daily, fasted): 0.5 h
CS(=O)(=O)CCC#N  Tmax (human; plasma; oral; 1000 mg; single dose, fasted): 1.5 h
FC(F)(F)c1ccc(CNc2ccc(Cc3c[nH]c4ncc(Cl)cc34)cn2)cn1  Tmax (human; plasma; oral; 600 mg; single dose): 2.5 h
CO[C@@H]1[C@H](OC(=O)N2CC(CCN3CCOCC3)C2)CC[C@]2(CO2)[C@H]1[C@@]1(C)O[C@@H]1CC=C(C)C  Tmax (human; plasma; subcutaneous; 4.8 mg; single dose, healthy volunteers): 0.25 h
C[C@@H](c1ccc2nccn2c1)n1nnc2ncc(-c3cnn(C)c3)nc21  Tmax (human; plasma; oral; 200 mg): 2.5 h
CC(C)(O)c1ccccc1-c1ccc2[nH]c(/C=C/c3ccc(C(F)(F)F)cc3)nc2c1  Tmax (male human; plasma; oral; 30 mg; single dose, fasted): 3.03 h
CCCOc1ccc([C@H]2CNC(=O)N2c2ccc3[nH]cnc3c2)cc1  Tmax (human; plasma; oral; 200 mg; single dose, fed, healthy volunteers): 2 h
C=CC(=O)N1CCC(Oc2cc3c(Nc4ccc(Cl)c(Cl)c4F)ncnc3cc2OC)CC1  Tmax (human; plasma; oral; 16 mg; single dose, fed): 3.01 h
Cc1nc(NC(=O)N2CCC[C@H]2C(N)=O)sc1-c1ccnc(C(C)(C)C(F)(F)F)c1  Tmax (human; plasma; oral; 90 mg; patients): 2 h
C/C(=C\c1csc(C)n1)[C@@H]1C[C@@H]2O[C@]2(C)CCC[C@H](C)[C@H](O)[C@@H](C)C(=O)C(C)(C)[C@@H](O)CC(=O)N1  Tmax (human; plasma; intravenous; 15 mg/m²; patients): 0.8 h
CC(C)(Sc1ccncc1-c1ccc(C#N)c2ccccc12)C(=O)O  Tmax (male human; plasma; oral; 5 mg; single dose, fasted, healthy volunteers): 0.63 h
CO[C@H]1/C=C\C=C(/C)C(=O)NC2=CC(=O)C(NCCN(C)C)=C(C[C@@H](C)C[C@H](OC)[C@H](O)[C@@H](C)/C=C(\C)[C@@H]1OC(N)=O)C2=O  Tmax (human; plasma; intravenous; 12 mg/m²; patients, infusion): 1 h
C[C@@]1(c2cc(NC(=O)c3ccc(C#N)cn3)ccc2F)C=CSC(N)=N1  Tmax (male human; plasma; oral; 1 mg; single dose): 0.75 h
O=C(O)C[C@H](O)C[C@H](O)/C=C/c1c(C2CC2)nc2ccccc2c1-c1ccc(F)cc1  Tmax (human; plasma; oral; 2 mg; single dose, fasted, healthy volunteers, tablet): 1.17 h
Cn1cc(-c2ccc(S(=O)(=O)[C@@H]3C[C@@H](C(=O)NC4(C#N)CC4)N(C(=O)C4(C(F)(F)F)CC4)C3)c(C(F)(F)F)c2)cn1  Tmax (human; plasma; oral; 100 mg; single dose, fed): 5 h
COc1cc(N2CCC(N3CCN(C)CC3)CC2)ccc1Nc1ncnc(Nc2ccccc2S(=O)(=O)C(C)C)n1  Tmax (human; plasma; oral; 25 mg; multiple doses, patients): 2.48 h
CCc1nc2c(C)cc(N3CCN(CC(=O)N4CC(O)C4)CC3)cn2c1N(C)c1nc(-c2ccc(F)cc2)c(C#N)s1  Tmax (human; plasma; oral; 150 mg; fed, healthy volunteers): 1 h
CC(C)[C@](O)(c1ccc2cc(OC(F)F)c(OC(F)F)cc2c1)c1c[nH]nn1  Tmax (female human; plasma; oral; 750 mg; single dose): 3 h
C=CC(=O)N(C)CCOc1c(N)ncnc1-c1cc(F)cc(NC(=O)c2ccc(C3CC3)cc2F)c1C  Tmax (human; blood; oral; 600 mg; single dose, healthy volunteers): 1.02 h
C[C@@H](Nc1cc(F)cc(F)c1)c1cc(C(=O)N(C)C)cc2c(=O)cc(N3CCOCC3)oc12  Tmax (human; plasma; oral; 180 mg; single dose, patients): 1.98 h
O=C(Nc1c(Cl)cncc1Cl)c1ccc(OC(F)F)c(OCC2CC2)c1  Tmax (human; plasma; oral; 0.5 mg; single dose): 0.75 h
COc1ccc([C@@H]2CN(C(=O)[C@@H](O)CO)C[C@@]2(C)[C@@H](C)O)cc1OC1CN(c2ccc(C)cn2)C1  Tmax (human; plasma; oral; 30 mg; single dose, healthy volunteers): 3.88 h
